# MsrA act – bovine MsrA enzyme activators, primary screen, biochemical, absorbance, HTS; Methionine sulfoxide reductase A (Bos taurus); activation, % at 10.6 µM; purified bovine MsrA, absorbance read-out; 360,000 tested, 0.3% active; AID 602163, 2012; in the data active = activation above about 7.5%;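 note: 0% = vehicle and 100% = reference activator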
# AHR act – AHR activators, primary screen, cell-based, luminescence, luciferase reporter, human. AHR-responsive luciferase reporter cells. activation, % at 5 µM. 320,000 tested, 2.5% active. AID 2796, 2010; in the data active = activation above about 47%;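 note: 0% = vehicle wells and 100% = reference agonist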
# m5-HT2A agonist – mouse Htr2a agonists via beta-arrestin recruitment, primary screen, cell-based, luminescence; CHO-K1 mHTR2A beta-arrestin complementation; percent of 30 µM serotonin response; 360,000 tested, 0.66% active; activation, % at 7.6 µM; 5-hydroxytryptamine receptor 2A (Mus musculus), P35363;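 active = activation above a run cutoff, the mean activation of all tested compounds plus 3 SD, cut at about 14% in these data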;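 note: 0% = plate median of compound wells and 100% = 30 µM serotonin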
# Target sequence (P35363 whole entry, looked up): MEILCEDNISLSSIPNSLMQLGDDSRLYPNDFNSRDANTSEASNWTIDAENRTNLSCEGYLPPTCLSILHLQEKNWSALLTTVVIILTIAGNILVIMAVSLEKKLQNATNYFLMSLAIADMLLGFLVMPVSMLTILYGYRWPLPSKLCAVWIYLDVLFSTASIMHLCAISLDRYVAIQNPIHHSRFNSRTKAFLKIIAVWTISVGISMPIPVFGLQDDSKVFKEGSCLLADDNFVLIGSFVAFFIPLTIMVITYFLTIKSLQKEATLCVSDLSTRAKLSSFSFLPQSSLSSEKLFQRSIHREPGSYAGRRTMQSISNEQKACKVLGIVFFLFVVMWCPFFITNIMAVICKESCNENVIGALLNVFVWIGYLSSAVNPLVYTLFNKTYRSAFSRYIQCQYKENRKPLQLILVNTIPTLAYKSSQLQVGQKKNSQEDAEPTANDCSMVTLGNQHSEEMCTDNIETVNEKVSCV
# TbMetRS inhib – T. brucei MetRS inhibitors, primary screen, biochemical, luminescence; methionyl-tRNA synthetase (Trypanosoma brucei brucei); purified T. brucei MetRS, ATP depletion, Kinase-Glo luminescence; inhibition, % at 11.9 µM; 360,000 tested, 0.4% active; AID 624268, 2012;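 active = inhibition above a per-plate cutoff of the control wells' mean inhibition plus 3 SD, cut at about 5.5% in these data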;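 note: 0% = DMSO wells median and 100% = median of wells with control inhibitor compound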
#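 Dosing: 11.9 µM compound single dose, 0.9% DMSO; Assay system: purified T. brucei MetRS enzyme; Measured by: Kinase-Glo luciferase luminescence reporting remaining unconsumed ATP; Schedule: 15 min plus 2 h at 25 °C.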
# AI-2 QS mod – Vibrio harveyi AI-2 quorum sensing modulators, primary screen, JMH597 strain, luminescence/OD600 ratio; Vibrio harveyi JMH597 AI-2 luminescence/OD600 ratio, 9 h; hits give low values; strain lacks LuxN and CqsS sensors; 0 = neutral-control median; activity change, % at 7.5 µM; 300,000 tested, 0.4% active; AID 2094, 2009; in the data active = activity change below about -75%, passing the limit was not always enough;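 note: luminescence divided by OD600 gain over 9 h not by final OD600 alone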
# MsrA inh – bovine MsrA enzyme inhibitors, primary screen, biochemical, absorbance, HTS; Methionine sulfoxide reductase A (Bos taurus); purified bovine MsrA, absorbance read-out; inhibition, % at 15.5 µM; 360,000 tested, 0.75% active; in the data active = inhibition above about 4.5%;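 note: 0% = vehicle wells with enzyme and 100% = reference inhibitor wells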
# * marks the source's active call; other numbers are inactive results; . = not tested or not shown. A selection: hits, their analogues and other compounds. The true share with any hit is near 4.4%.
SMILES,MsrA act,AHR act,m5-HT2A agonist,TbMetRS inhib,AI-2 QS mod,MsrA inh
COc1ccc(CCC(=O)Nc2cccc(Cl)c2)cc1,-4.6,-2.2,0.1,-0.4,-82.9*,1.9
CC(C)c1ccc(/C=C2\SC(=O)N(CC(=O)NCCCn3ccnc3)C2=O)cc1,-1.6,1.5,-1.4,0.2,39.9,2.1
Clc1cccc(Nc2nc(-c3cccnc3)cs2)c1,-1.5,55.1*,-5.7,-0.2,1.7,0.4
Cc1cccnc1NC(=O)c1ccc([N+](=O)[O-])o1,1.2,0.9,-0.4,0.2,4.6,0.0
COc1ccc(N2C(=O)c3[nH]nc(-c4ccccc4)c3C2c2ccc(Br)cc2)cc1 (stereo not drawn),.,.,.,.,.,0.3
COc1ccc(C(=O)NC(C)c2ccc(-n3ccnc3)cc2)c(OC)c1 (stereo not drawn),-0.8,54.1*,-1.9,-0.3,14.5,-0.2
O=C1CCCCC1CCc1ccncc1 (stereo not drawn),-3.1,.,1.2,-0.3,.,-0.9
COc1ccccc1NC(=S)Nc1ccccn1,-2.6,116.7*,2.2,0.2,29.9,-0.3
COCCN1Cc2cc(C(=O)OC)c3c(c2C1=O)c1cc(OC)ccc1n3S(=O)(=O)c1ccc(C)cc1,.,.,.,.,.,0.6
Cc1sc(NC(=S)Nc2ccc(F)cc2)c(C(N)=O)c1C,5.9,81.2*,-1.9,-0.5,32.4,1.6
O=C(NCCc1ccccc1)Nc1cccc(Cl)c1,-2.3,9.6,-1.5,0.2,21.1,-0.1
OC(c1ccccc1)(c1ccccc1)C1CCN(CCCOc2cccnc2)CC1,.,.,.,.,.,-0.6
CC(=O)c1cccc(Nc2cc(C)nc3c(C)cccc23)c1,-4.1,50.0*,-6.3,0.5,3.5,2.9
Cc1ccc(N/C=C/C(=O)c2ccccc2)cc1Br,-1.6,54.6*,-4.2,-0.2,6.7,-0.4
Cc1cc(N2CCCCCC2)nc2ccc(F)cc12,-2.3,58.3*,6.8,1.0,4.4,0.3
CCN(CC)CCNc1cc(C)c(C#N)c2nc3ccccc3n12,0.7,47.8*,-0.9,0.4,11.8,-1.4
Cn1cc(/C=C(\NC(=O)c2ccccc2)C(=O)NCCN2CCOCC2)c2ccccc21,-14.9,13.3,-5.3,-0.9,14.0,4.5
Cc1ccc(NC(=O)CN2C(=O)NC3(CCc4ccccc43)C2=O)cc1 (stereo not drawn),-3.2,1.4,0.6,-0.1,-90.2*,-1.4
Cc1noc(C)c1S(=O)(=O)N(C)C[C@H]1Oc2c(NC(=O)Nc3ccc(C(F)(F)F)cc3)cccc2C(=O)N([C@H](C)CO)C[C@@H]1C,-3.2,1.8,-0.3,0.5,.,0.0
CCCN(CCC)Cc1c(C(=O)N/N=C/c2cccs2)nnn1-c1nonc1N,-1.1,0.3,0.6,-0.4,12.7,0.8
Cc1cc(NCCCn2ccnc2)n2nc(C)c(-c3ccc(Cl)cc3)c2n1,-2.8,48.4*,-2.1,-0.1,25.6,2.2
Cc1cc2nc(C3CCN(Cc4nnnn4Cc4ccccc4)CC3)[nH]c2cc1C,-0.3,54.3*,-5.0,0.1,30.1,0.5
COc1ccc(CC(=O)N(C)Cc2cccc(OC)c2OC)cc1S(=O)(=O)N1CCOCC1,-6.6,0.1,4.5,-0.3,25.6,-0.6
CC(=O)[C@H]1CC[C@H]2[C@@H]3C=CC4=CC(=O)CC[C@@]4(C)[C@@H]3CC[C@]12C,-4.0,-0.5,1.6,-0.4,.,-0.9
CCCC[C@@H]1CNC(=O)C(=O)N1CCCC,-7.5,.,5.2,-0.9,.,-0.9
COc1ccccc1Nc1nc(NCCO)c2ccccc2n1,.,.,.,.,5.5,.
COc1ccccc1Nc1nc(-c2sc(N)nc2C)cs1,-2.5,24.3,2.0,-1.1,.,0.0
CCOc1ccccc1NC(=O)n1ncc2c(C)cccc21,-1.4,47.9*,1.9,-0.4,11.7,-1.6
Nc1cccc2c1C(=O)N(c1ccccc1)C2=O,0.1,49.3*,-0.8,0.1,10.9,-0.7
Cc1c(NC(=O)c2ccc3nsnc3c2)cccc1[N+](=O)[O-],-4.6,51.7*,3.8,-0.3,28.6,1.2

# High-throughput results as filed in PubChem.
